Measured values published in PMC7610535 (Nature chemical biology, 2020).

Assays:
[1] = molecular target: T1, AURORA-A^T217D (Homo sapiens, UniProt O14965, T217D); assay: Immunoblot of HA-tagged AURORA-A^T217D in IMR5 cells; assay type: cell-based; conditions: 24 hours
T1 sequence (O14965 1-403 T217D): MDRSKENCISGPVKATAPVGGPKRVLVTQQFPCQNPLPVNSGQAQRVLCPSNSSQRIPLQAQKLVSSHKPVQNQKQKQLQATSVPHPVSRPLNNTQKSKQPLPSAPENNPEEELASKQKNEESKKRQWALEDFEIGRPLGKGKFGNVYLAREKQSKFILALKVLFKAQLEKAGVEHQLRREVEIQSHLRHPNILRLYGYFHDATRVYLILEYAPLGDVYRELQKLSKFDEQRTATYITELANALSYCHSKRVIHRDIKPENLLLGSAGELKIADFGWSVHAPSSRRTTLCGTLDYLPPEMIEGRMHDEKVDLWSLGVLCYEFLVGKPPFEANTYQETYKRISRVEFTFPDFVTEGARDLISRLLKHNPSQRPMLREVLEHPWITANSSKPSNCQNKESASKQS
How it was run: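 IMR5 cells expressing HA-tagged AURORA-A T217D or wild-type AURORA-A were exposed to graded concentrations for 24 h. RIPA lysates (20 min, 4 °C) were cleared and BCA-quantified. Equal protein was resolved by Bis-Tris PAGE and transferred to PVDF. Membranes were blocked 1 h in 5% milk/TBS-T and probed for HA-tagged AURORA-A overnight at 4 °C.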

[2] = molecular target: AURORA-B^E162T (Homo sapiens, UniProt Q96GD4, E161T); assay: Immunoblot of HA-tagged AURORA-B swap mutant in MV4-11 cells; assay type: cell-based; conditions: 6 hours
Sequence of AURORA-B^E162T (Q96GD4 1-345 isoform Q96GD4-5 E162T): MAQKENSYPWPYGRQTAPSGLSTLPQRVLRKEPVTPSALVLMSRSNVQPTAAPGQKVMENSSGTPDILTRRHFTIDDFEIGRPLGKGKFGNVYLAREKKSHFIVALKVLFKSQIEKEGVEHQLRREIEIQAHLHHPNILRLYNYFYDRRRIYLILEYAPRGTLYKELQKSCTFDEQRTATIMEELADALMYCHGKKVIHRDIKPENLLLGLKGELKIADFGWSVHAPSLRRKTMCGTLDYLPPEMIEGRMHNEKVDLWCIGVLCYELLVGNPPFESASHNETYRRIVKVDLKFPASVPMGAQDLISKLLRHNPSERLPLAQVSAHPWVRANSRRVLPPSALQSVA

JB170-mediated depletion of AURORA-A^T217D [1]: largely abrogated
JB170-mediated degradation of AURORA-B^E162T with respect to AURORA-A [2]: strongly attenuated
SMILES: COc1cc(Nc2ncc3c(n2)-c2ccc(Cl)cc2C(c2c(F)cccc2OC)=NC3)ccc1C(=O)NCCOCCOCCNC(=O)COc1cccc2c1C(=O)N(C1CCC(=O)NC1=O)C2=O (centres unmarked) [JB170]
